# Measurements: ChEMBL document CHEMBL4376884, “Toward a Rational Design of Polyamine-Based Zinc-Chelating Agents for Cancer Therapies” (J Med Chem, 2020)
# Calls of active or inactive are those of the source. The rule behind the calls is not given here.
# Tests used:
# [1] = test system: Jurkat; assay: Antiproliferative activity against human Jurkat cells assessed as reduction in cell viability at 10 uM incubated for 48 hrs by cell titer-glo assay; type: functional, cell-based
# Procedure, shortened: (§1)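 Cells plated and treated 24 h later with 10 µM compound for 48 h; viable cells quantified by CellTiter-Glo ATP luminescence. Expressed as percentage of viable cells relative to untreated; mean ± SD of three independent experiments, each in triplicate.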
# [2] = test system: JeKo-1; assay: Antiproliferative activity against human JeKo1 cells assessed as reduction in cell viability at 10 uM incubated for 48 hrs by cell titer-glo assay; type: functional, cell-based; procedure, shortened: as §1
# [3] = test system: LN-229; assay: Antiproliferative activity against human LN229 cells assessed as reduction in cell viability at 10 uM incubated for 48 hrs by cell titer-glo assay; type: functional, cell-based; procedure, shortened: as §1
# [4] = test system: U-87 MG; assay: Antiproliferative activity against human U87MG cells assessed as reduction in cell viability at 10 uM incubated for 48 hrs by cell titer-glo assay; type: functional, cell-based; conditions: U-87MG ATCC; procedure, shortened: as §1
# [5] = test system: LN-229; assay: Metal chelating activity in human LN229 cells assessed as decrease in intracellular concentration of labile zinc ions by measuring reduction in zinquin-Zn2+ complex formation incubated for 12 hrs followed by incubation with fluorophore-zinquin for 30 mins by spectrofluorometric analysis; type: cell-based
# Procedure, shortened: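 LN229 cells were treated 12 h, trypsinized, pelleted and checked by Trypan Blue. Then 6x10⁶ cells in 1 mL PBS were loaded with Zinquin 25 μM for 30 min at 37 °C in the dark. Fluorescence was read at ex 370/em 475 nm with a 400–600 nm scan, normalized to cell number, untreated set to 100; four independent experiments.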
# [6] = Metal chelating activity assessed as Zn2+-compound complex formation by measuring stability constant for ZnL in 0.15M NaCl and hydroalcoholic solutions (H2O/EtOH 70:30) at 298.1K by potentiometric titration analysis
# Procedure, shortened: (§2)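 Glass-electrode potentiometric titration with an Ag/AgCl reference in saturated KCl. The electrode was calibrated as an [H+] probe against standardized HCl with CO₂-free NaOH, using Gran's method (pKw 13.73(1)). Range was pH 2.0–11.0, with metal and ligand at 1×10⁻³ to 5×10⁻³ M in 1:1 ratio. At least two curves per compound were merged and fitted with HYPERQUAD.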
# [7] = Metal chelating activity assessed as Zn2+-compound complex formation by measuring stability constant for ZnL(OH) in 0.15M NaCl and hydroalcoholic solutions (H2O/EtOH 70:30) at 298.1K by potentiometric titration analysis; procedure, shortened: as §2
# [8] = Metal chelating activity assessed as Zn2+-compound complex formation by measuring stability constant for ZnL(OH)2 in 0.15M NaCl and hydroalcoholic solutions (H2O/EtOH 70:30) at 298.1K by potentiometric titration analysis; procedure, shortened: as §2
# [9] = Metal chelating activity assessed as Zn2+-compound complex formation by measuring stability constant for ZnL(OH) using pre-Zn2+-complexed compound (ZnL) in 0.15M NaCl and hydroalcoholic solutions (H2O/EtOH 70:30) at 298.1K by potentiometric titration analysis; procedure, shortened: as §2
# [10] = Metal chelating activity assessed as Zn2+-compound complex formation by measuring stability constant for ZnL(OH)2 using pre-Zn2+-complexed compound (ZnL(OH)) in 0.15M NaCl and hydroalcoholic solutions (H2O/EtOH 70:30) at 298.1K by potentiometric titration analysis; procedure, shortened: as §2
# [11] = Metal chelating activity assessed as Zn2+-compound complex formation by measuring stability constant for ZnH2L2 in 0.15M NaCl and hydroalcoholic solutions (H2O/EtOH 70:30) at 298.1K by potentiometric titration analysis
# Procedure, shortened: (§3)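 Potentiometric titration at pH 2.0–11.0 with Ag/AgCl reference electrode. Glass electrode calibrated against HCl with CO2-free NaOH by Gran's method (pKw = 13.73). Metal and ligand each at 1×10⁻³ to 5×10⁻³ M, 1:1 molar ratio. At least two titration curves per compound, merged and fitted with HYPERQUAD to give stability constants.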
# [12] = test system: Fibroblast; assay: Cytotoxicity against human Fibroblast assessed as reduction in cell viability incubated for 48 hrs by cell titer-glo assay; type: cell-based
# Procedure, shortened: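 Dose-response: cells plated, treated 24 h later for 48 h, then ATP measured by CellTiter-Glo luminescence. IC50 given as mean ± SD from three independent experiments, each in triplicate. Fibroblasts came from individuals. Cells were kept in RPMI or DMEM with 10% heat-inactivated FBS and penicillin/streptomycin at 37 °C, 5% CO2.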
# [13] = test system: LN-229; assay: Inhibition of colony formation in human LN229 cells at 30 uM incubated for 4 hrs by crystal violet staining based colony counting method; type: functional, cell-based
# Procedure, shortened: (§4)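 LN229 and PC3 cells treated for 4 h with compound (10 µM) or with etoposide (30 µM positive control), washed, trypsinized and replated at 3000 cells per 60-mm plate. Colonies grown 7–10 days, fixed and stained with 0.5% crystal violet in 70% ethanol, and counted. Reported as percent of control; four independent experiments, each in duplicate.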
# [14] = test system: PC-3; assay: Inhibition of colony formation in human PC3 cells at 30 uM incubated for 4 hrs by crystal violet staining based colony counting method; type: functional, cell-based; procedure, shortened: as §4
# [15] = Metal chelating activity assessed as Zn2+-compound complex formation by measuring stability constant for ZnHL in 0.15M NaCl at 298.1K by potentiometric titration analysis; procedure, shortened: as §2
# [16] = Metal chelating activity assessed as Zn2+-compound complex formation by measuring stability constant for ZnH2L in 0.15M NaCl at 298.1K by potentiometric titration analysis; procedure, shortened: as §3
# [17] = Metal chelating activity assessed as Zn2+-compound complex formation by measuring stability constant for ZnL in 0.15M NaCl at 298.1K by potentiometric titration analysis; procedure, shortened: as §2
# [18] = Metal chelating activity assessed as Zn2+-compound complex formation by measuring stability constant for ZnL(OH) in 0.15M NaCl at 298.1K by potentiometric titration analysis; procedure, shortened: as §2
# [19] = Metal chelating activity assessed as Zn2+-compound complex formation by measuring stability constant for ZnL(OH)2 in 0.15M NaCl at 298.1K by potentiometric titration analysis; procedure, shortened: as §2
# [20] = Metal chelating activity assessed as Zn2+-compound complex formation by measuring stability constant for ZnL(OH) using pre-Zn2+-complexed compound (ZnL) in 0.15M NaCl at 298.1K by potentiometric titration analysis; procedure, shortened: as §2
# [21] = Metal chelating activity assessed as Zn2+-compound complex formation by measuring stability constant for ZnL(OH)2 using pre-Zn2+-complexed compound (ZnL(OH)) in 0.15M NaCl at 298.1K by potentiometric titration analysis; procedure, shortened: as §2
# [22] = Metal chelating activity assessed as Zn2+-compound complex formation by measuring stability constant for ZnH2L using pre-Zn2+-complexed compound (ZnHL) in 0.15M NaCl at 298.1K by potentiometric titration analysis; procedure, shortened: as §3
# [23] = Metal chelating activity assessed as Zn2+-compound complex formation by measuring stability constant for ZnHL using pre-Zn2+-complexed compound (ZnL) in 0.15M NaCl at 298.1K by potentiometric titration analysis; procedure, shortened: as §2
# [24] = Metal chelating activity assessed as Zn2+-compound complex formation at physiological pH 7.4 by quantum mechanical studies
# Procedure, shortened: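 Zn2+ complexes modelled by DFT, B3LYP, gas phase. Basis set def2-SV(P), with MDF10 Stuttgart-Dresden effective core potential for Zn and Grimme dispersion correction. Vibrational frequencies and zero-point correction computed for each minimum.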
# [25] = test system: DNA; assay: Induction of DNA damage in human LN229 cells assessed as increase in gammaH2AX phosphorylation at Ser139 residue at 1 uM incubated for 4 hrs by Flow cytometry analysis; type: cell-based
# Procedure, shortened: (§5)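 Z-138 and LN229 cells treated 4 h with 10 µM compound or 1 µM doxorubicin. Fixed in 3.7% formaldehyde on ice, permeabilized with 0.2% Triton X, stained with rabbit anti-pS139 H2A.X (1:400) and Alexa 555 secondary, then analysed by flow cytometry. Fold γH2AX fluorescence versus untreated; mean ± SD of three experiments.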
# [26] = test system: DNA; assay: Induction of DNA damage in human Z138 cells assessed as increase in gammaH2AX phosphorylation at Ser139 residue at 1 uM incubated for 4 hrs by Flow cytometry analysis; type: cell-based; procedure, shortened: as §5
SMILES,log K [17],log K [18],log K [19],log K [20],log K [21],Activity [24],Activity [1],Activity [2],Activity [3],Activity [4],Activity [5],further results
O=S(=O)(c1cccc2cccnc12)N(CCNCc1ccccn1)CCNCc1ccccn1,,,,,,,Active,Active,Active,,,
CN(CCNCc1ccncc1)CCNCc1ccncc1,,,,,,,inactive,inactive,inactive,inactive,inactive,log K [6]: 6.57; log K [7]: -2.6; log K [8]: -12.3; log K [9]: -9.17; log K [10]: -9.68; log K [11]: 24.3
c1ccc(CN(CCN(Cc2ccccn2)Cc2ccccn2)Cc2ccccn2)nc1,,,,,,,,,,,,IC50 [12]: 6.7 µM
COc1cc([C@@H]2c3cc4c(cc3[C@@H](O[C@@H]3O[C@@H]5CO[C@@H](C)O[C@H]5[C@H](O)[C@H]3O)[C@H]3COC(=O)[C@H]23)OCO4)cc(OC)c1O,,,,,,,,,,,,inhibition [13]: Active; inhibition [14]: Active
CN(C)c1cccc2c(S(=O)(=O)N(CCNCc3ccccn3)CCNCc3ccccn3)cccc12,8.38,-1.17,-11.5,-9.55,-10.4,Active,Active,Active,Active,Active,inactive,log K [15]: 13; log K [16]: 17.5; log K [22]: 4.5; log K [23]: 4.61
COc1cccc2c1C(=O)c1c(O)c3c(c(O)c1C2=O)C[C@@](O)(C(=O)CO)C[C@@H]3O[C@H]1C[C@H](N)[C@H](O)[C@H](C)O1,,,,,,,,,,,,Activity [25]: Active; Activity [26]: Active

# Now from value to compound, other results behind:
log K [17],log K [18],log K [19],log K [20],log K [21],Activity [24],SMILES,Activity [1],Activity [2],Activity [3],Activity [4],Activity [5],further results
4.72,-4.22,-12.9,-8.99,-8.67,60.7%,c1ccc2cc(CN(CCNCc3ccncc3)CCNCc3ccncc3)ccc2c1,inactive,inactive,inactive,inactive,inactive,
,,,,,Active,O=C(NCCN(CCNC(=O)c1ccccn1)Cc1ccc2ccccc2c1)c1ccccn1,,,,,inactive,
7.53,-1.48,-11.8,-10,-10.3,,O=S(=O)(c1cccc2ccccc12)N(CCNCc1ccccn1)CCNCc1ccccn1,Active,Active,Active,Active,inactive,
6.04,-2.56,-12.1,-8.6,-9.54,63.4%,c1cncc(CNCCN(CCNCc2cccnc2)Cc2ccc3ccccc3c2)c1,inactive,inactive,inactive,inactive,inactive,log K [15]: 14.1
